Shown is part of a subset that was picked to be rich in hits.
ALR H2O2 inh: inhibitors of human sulfhydryl oxidase ALR; 3.8% of 290,000 active; purified ALR, DTT oxidation, H2O2 HRP-luminol luminescence; inhibition, % (no concentration beside the values);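 active = mean replicate inhibition above about 79%, with every replicate also reaching it, limit read from the data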
Target sequence (P55789 whole entry, looked up): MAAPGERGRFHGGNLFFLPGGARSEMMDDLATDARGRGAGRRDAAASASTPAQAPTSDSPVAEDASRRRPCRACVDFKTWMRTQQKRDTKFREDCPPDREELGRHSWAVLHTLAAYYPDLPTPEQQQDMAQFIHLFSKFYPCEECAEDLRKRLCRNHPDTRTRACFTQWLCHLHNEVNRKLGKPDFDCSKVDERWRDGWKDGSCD
T cell modulator: T cell immune modulators affecting CD8 T cell-vesicle binding. 2C CD8+ T cell-vesicle binding, flow cytometry; stronger effect = lower value. response (vesicle binding), % at 7 µM. 0.068% of 330,000 active. AID 2052;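 active = response, share of CD8 T cells binding vesicles, and their 90th percentile fluorescence all below set limits, cut at about 80% in these data, passing the limit was not always enough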;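 also: values below 100% mean blocked vesicle binding to the CD8+ T cells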
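Also added: QL9-peptide-loaded Drosophila micro-vesicles bearing Ld, ICAM-1 and B7-1; Test system: purified 2C TCR transgenic mouse naive CD8+ T cells; Measured by: cytometric PE anti-B7-1 and Alexa647 anti-CD8 signals after 1% paraformaldehyde fixation; Timing: binding step 1.5 h, 37 °C, antibody labelling 20 min, ice.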
Glyco luc inh: blocks N-linked glycosylation in D54 reporter cells. D54 ERlucT glycosylation luciferase reporter, 24 h; percent of 100 nM tunicamycin response. reporter increase, % at 12.5 µM. 0.23% of 360,000 active;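 active = mean luciferase reporter signal, scaled so untreated is 0 and the glycosylation-blocking control 100, at or above a set limit in every replicate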;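 also: luciferase carries N-glycosylation sites so blocking glycosylation raises the light; 0% = median of neutral control wells and 100% = median of 100 nM tunicamycin wells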
* marks the source's active call; other numbers are inactive results; i = inactive; x = no result given.

SMILES	ALR H2O2 inh	T cell modulator	Glyco luc inh
COc1ccc(/C(N)=N/OC(=O)CSc2ccc(C)cc2)cc1OC	-4	353	2
Cc1cc(Cl)ccc1NC(=O)CN1CCN(C(=O)c2ccco2)CC1	x	324	2
Cc1ccc(-c2nc3cc(N)ccc3o2)cc1Br	66	285	-10
CCOC(=O)c1ccc(N/C=C/C(=O)C(C)(C)C)cc1	-4	762	-1
Cc1ccc(-n2c(-c3ccco3)n[nH]c2=S)cc1	88*	373	2
CC1(C(=O)O)CCCN1C(=O)c1cccc(OC(F)(F)F)c1 (stereo not given)	x	x	1
Nc1nc(NCc2ccccc2)nc(NCc2ccccc2)c1[N+](=O)[O-]	1	476	-4
CC(C)c1cccc(-c2ccc3c(c2)S(=O)(=O)c2cccc(C(=O)NCc4ccco4)c2C3=O)c1	-4	296	0
O=C(c1ccc(F)cc1)N1CCCC(N2CCN(Cc3ccc4c(c3)OCO4)CC2)C1 (stereo not given)	-5	141	1
COC(=O)C(Cc1ccccc1)NC(=O)CC(C)CC(=O)Nc1ccc(C)cc1 (stereo not given)	-4	177	0
Cc1cc(C)c(NS(=O)(=O)c2ccc3c(c2)oc(=O)n3C)c(C)c1	x	x	-3
O=C(NCc1ccc2c(c1)OCO2)c1ccc(S(=O)(=O)N2CCOCC2)cc1	-5	176	1
Cc1occc1-c1nnc(SCC(=O)Nc2ccccn2)o1	24	236	-4
CCc1ccc(OCC(=O)c2c(O)c3ccccc3oc2=O)cc1	30	334	0
COCCCNC(=O)N1c2ccccc2Sc2ccccc21	3	254	-1
COc1ccc2c(c1)[C@H]1[C@H](CO2)[C@H](c2ccccc2)[C@]2(C)C(=O)Nc3ccc(Cl)cc3C(=O)N12	x	x	40*
C/C(=N/NS(=O)(=O)c1ccc(Br)cc1)c1ccc(C)o1	98*	266	1
CCCN1C(=O)c2ccccc2NC1c1ccc(OC)cc1O (stereo not given)	88*	140	-10
CCOc1cc(/C=C2/NC(=O)NC2=O)cc([N+](=O)[O-])c1O	94*	318	2
CC(=O)c1cccc(-n2c(CCC(=O)O)ccc2-c2cccs2)c1	89*	261	1
CCN(CC)c1ccc(CN2CCCCCC2)cc1	98*	568	0
Cn1c(SCc2ccccc2F)nnc1-c1ccccn1	1	292	6
CCc1c(C)nc(N2CCN(c3cccc(OC)c3)CC2)[nH]c1=O	98*	216	3
c1ccc(COc2cccc(-c3cc4nc(NCCCn5ccnc5)ccn4n3)c2)cc1	x	x	-5
CC(NS(C)(=O)=O)C(c1cccs1)N1CCN(c2ccccc2F)CC1 (stereo not given)	x	444	0
SMILES	ALR H2O2 inh	T cell modulator	Glyco luc inh
NNc1nc(Nc2ccccc2)nc(Nc2ccccc2)n1	-4	149	3
c1ccc2c(c1)COc1c3ncccc3nn1-2	x	x	-1
COCCn1c(SCC(=O)NC(=O)Cc2ccccc2)nc2ccccc2c1=O	2	290	2
O=C(Cc1cccs1)N/N=C\c1ccc(O)cc1	98*	i	-4
O=C(Nc1ccc(O)cc1)c1ccc2c(c1)C(=O)N(N1C(=O)c3ccccc3C1=O)C2=O	91*	247	0
Cc1c(O)c(CN2CCCC2)cc2c1oc(=O)c1ccccc12	85*	215	-3
Cc1cc(C)nc(Nc2n[nH]c(-c3ccc(C(C)(C)C)cc3)n2)n1	-15	158	3
N#C/C(=C/c1ccncc1)c1nc2ccccc2s1	-12	212	6
Nc1nc2ccc(N3CCOCC3)cc2s1	98*	981	-5
COc1ccc(-n2c(SC)nc3sc4c(c3c2=O)CCN(C)C4)cc1	x	x	-2
CCCn1cc(C(CC(=O)O)C(=O)O)c2ccccc21 (stereo not given)	1	611	0
COC(=O)CCCCCNC(=S)Nc1ccc2[nH]c(=O)[nH]c2c1	6	712	1
Cc1ccccc1-n1c(C)nnc1SCC(=O)N(C)C1CCS(=O)(=O)C1 (stereo not given)	-6	326	3
COc1ccc(NC(=O)CNc2ccccc2C(C)=O)cc1S(=O)(=O)N1CCOCC1	x	255	1
Cc1cc(=O)[nH]c2ccc(S(=O)(=O)Nc3ccccc3)cc12	-1	444	12
Nc1c(-c2ccccc2)c(CSc2nc3ccccc3[nH]2)nn1-c1cccc(Cl)c1	91*	271	13
C=CCc1cc(/C=C2/NC(=O)NC2=O)cc(OCC)c1O	9	128	-1
COc1cc(/C=N/NC(=O)C2(O)c3ccccc3-c3ccccc32)ccc1O	99*	338	-1
Brc1ccc2nc(-c3ccncc3)c(NC3CCCC3)n2c1	x	556	-4
O=C(CSc1nc(N2CCCCC2)nc(N2CCCCC2)n1)N1CCN(c2ccccc2)CC1	x	x	-5
CCn1nc([N+](=O)[O-])c(C(C#N)c2nc3ccccc3n2C)c(Cl)c1=O (stereo not given)	x	301	-1
O=C(COC(=O)c1ccc(F)cc1)Nc1ccccc1N1CCOCC1	-1	504	-2
Cc1nn(C)cc1-c1n[nH]c(=S)n1-c1ccc(F)cc1	62	351	0
CCc1nc(N)c(C#N)c(-c2ccc(O)c(OC)c2)c1C	56	227	5
COc1ccccc1-n1ccnc(SCC(=O)NCc2ccccc2)c1=O	x	247	4
SMILES	ALR H2O2 inh	T cell modulator	Glyco luc inh
O=C(Oc1cccc(/C=N/Nc2nc(Nc3ccccc3)nc(N3CCOCC3)n2)c1)c1ccco1	-9	288	-12
Cc1cccc(-c2nc(CS(=O)CC(=O)N3CC(C)CC(C)C3)c(C)o2)c1 (stereo not given)	96*	i	3
Cc1ccc(CN2CCC(C)(Oc3ccc(Cl)cc3)C2)cc1 (stereo not given)	x	x	1
Cc1nc(C)c(-c2csc(Nc3ccc(O)c(C(=O)O)c3)n2)s1	89*	182	-1
O=C(CSc1nc2ccccc2s1)Nc1nccs1	-9	207	0
COc1cc(C2Nn3c(nnc3-c3ccccc3OC)S2)ccc1O (stereo not given)	99*	137	1
COc1ccc2c(c1)cc(C(=O)N[C@@H](CCSC)C(=O)N1CCC[C@H]1C(=O)O)n2C	-6	317	1
COc1ccc(NC(=O)CSc2nc3c(c(=O)n2C)SCC3)cc1OC	99*	0	3
CCOCCCN(CC(=O)NC1CCCC1)C(=O)C(=O)Nc1ccc2c(c1)OCCO2	-9	87	0
COc1ccccc1C(NC(C)=O)c1c(O)ccc2ccc(O)cc12 (stereo not given)	95*	565	-1
COc1ccccc1NC(=O)c1cc(S(=O)(=O)NC2CCCC2)ccc1F	4	416	-1
Oc1ccc(/C=N/Nc2nccnc2Cl)c(O)c1	59	232	-15
COc1cccc(NC(=O)N2CCCCCC2)c1	-14	292	1
Cc1ncc(N=Nc2ccc(F)cc2)c(-c2ccc(Cl)cc2)n1	-14	382	0
COc1ccc(NC(=O)CSc2nc(=O)n(CCN(C)C)c3c2CCCC3)cc1	-16	639	-2
CCn1cc(C(=O)NCc2ccccc2Cl)cn1	-2	218	0
O=C(Nc1cc(C(F)(F)F)ccc1N1CCCC1)C1CCCO1 (stereo not given)	7	469	1

Screens from PubChem.
